eIF4H FP inh = inhibitors of RNA binding by human eIF4H; Q15056; eIF4H fluorescence polarization binding assay; inhibition, % at 35 µM; hit rate 0.94% among 290,000; AID 2012;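 further: calls also rest on retests at 20 µM and on dose response follow-up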
PABP polyA inh = PABP-poly(A) binding inhibition; hit rate 1% among 290,000; PABP-poly(A) RNA binding, fluorescence polarization; P11940; AID 2014; calls only at 35 µM;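 further: calls also rest on retests at 20 µM and on dose response follow-up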
Target sequence (P11940 whole entry, looked up): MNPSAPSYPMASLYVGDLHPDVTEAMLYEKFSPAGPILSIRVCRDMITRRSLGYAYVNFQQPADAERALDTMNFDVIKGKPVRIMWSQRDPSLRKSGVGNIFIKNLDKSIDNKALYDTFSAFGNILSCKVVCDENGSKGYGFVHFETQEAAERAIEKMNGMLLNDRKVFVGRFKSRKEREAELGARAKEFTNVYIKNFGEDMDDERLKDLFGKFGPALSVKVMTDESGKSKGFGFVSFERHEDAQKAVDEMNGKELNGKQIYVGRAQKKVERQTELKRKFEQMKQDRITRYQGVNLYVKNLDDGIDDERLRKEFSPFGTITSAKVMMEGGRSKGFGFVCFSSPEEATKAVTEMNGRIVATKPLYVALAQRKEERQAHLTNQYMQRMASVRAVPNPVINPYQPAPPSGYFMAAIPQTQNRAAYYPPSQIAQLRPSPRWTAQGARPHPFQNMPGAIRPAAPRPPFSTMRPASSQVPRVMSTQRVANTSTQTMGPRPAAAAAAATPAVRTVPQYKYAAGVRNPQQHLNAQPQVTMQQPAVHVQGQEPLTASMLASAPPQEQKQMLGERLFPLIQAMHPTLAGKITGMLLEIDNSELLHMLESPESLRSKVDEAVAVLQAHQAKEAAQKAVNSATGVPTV
PABP1 MLLE inh = inhibitors of microRNA-mediated deadenylation, human PABP1 MLLE binding | GST-MLLE / FITC-PAM2 fluorescence polarization | hit rate 0.36% among 360,000 | P11940 | inhibition, % at 20 µM; in the data active means inhibition above about 35%, passing the limit was not always enough;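 further: plate controls were DMSO wells with GST-MLLE for no effect and wells lacking GST-MLLE protein for full effect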
SKN-1 inh = inhibitors of C. elegans SKN-1; C. elegans VP596 Pgst-4::GFP/RFP ratio, acrylamide-induced, 24 h; inhibition, % at 21.8 µM; hit rate 0.49% among 360,000;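 active means interference check ratio from 0.5 to 1.5 plus GFP to RFP signal ratio inhibition reaching or exceeding a fixed threshold, cut at about 30% in these data, passing the limit was not always enough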
MT1-MMP act inh = blocks activation of human MT1-MMP. HT1080 RFP-PRO-GFP cells, GFP/RFP ratio fluorescence, overnight; percent of plate control window, DMSO zero. GFP/RFP ratio change, % at 20 µM. hit rate 0.061% among 360,000. AID 651647;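 active means GFP/RFP ratio change of at least 30% with cell ATP level not reduced by more than half and red fluorescence within 50% of control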
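Material: RFP-PRO-GFP reporter HT1080 cells. Dosing: single-point 20 µM compound, 1% DMSO. Controls: DMSO and RFP-L50D-GFP cell wells. Timing: cells overnight before dosing, compound overnight, 37 °C, 5% CO2. Measure: GFP/RFP fluorescence ratio.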
Starred values were filed as active, the others as inactive; i = inactive; ? = inconclusive; nt = no result shown; + = active, no number. Compounds with a hit are over-represented: about 1.8% of the library has one in this group of screens. Unless noted, how the calls were made is not given here.

SMILES | eIF4H FP inh | PABP polyA inh | PABP1 MLLE inh | SKN-1 inh | MT1-MMP act inh
Cc1ccc(NC(=O)NCc2cccnc2)cc1 | -10.8 | i | 7.6 | 1.1 | 1.4
Cc1ccc(S(=O)(=O)N2CCCCC2)cc1NC(=O)COC(=O)c1ccc2c(c1)OCO2 | 2.0* | i | -3.4 | 2.1 | 6.8
CSc1cc(-c2ccco2)oc1C(=O)c1ccco1 | nt | nt | -20.1 | 35.7* | -3.0
CNC(=O)/C(C#N)=C\c1ccc(CNS(=O)(=O)c2ccc(Cl)cc2)o1 | 3.3 | + | -109.2 | 6.8 | 0.2
COc1ccc(CCC(=O)NNC(=O)Nc2ccc(OC)c(OC)c2)cc1 | 4.0 | i | 9.0 | -1.4 | 2.1
Cc1ccccc1CN(C)C(=O)COC(=O)CSc1ccc([N+](=O)[O-])cc1 | nt | nt | 19.8 | 27.5 | 1.8
CCC(C)n1c(-c2ccco2)nc2nc3ccccc3nc21 (stereo unspecified) | ? | + | nt | nt | nt
O=C(Nc1ccc(N2CCOCC2)c(S(=O)(=O)Nc2ccc(Cl)cc2)c1)c1ccc(=O)[nH]n1 | nt | nt | -23.7 | -1.0 | 2.8
CC1CN(S(=O)(=O)c2cccc(C(=O)OCC(=O)c3cccs3)c2)CC(C)O1 (stereo unspecified) | -3.0 | i | 3.4 | -4.9 | 1.4
CS(=O)(=O)N(Cc1ccccc1)c1ccc(C(=O)NCCSCc2ccco2)cc1 | 18.6 | i | 44.8* | -13.1 | -2.1
O=[N+]([O-])c1ccc2nc(-c3ccccc3)oc2c1 | -4.9 | i | 3.4 | 42.3* | 0.8
O=C(COc1ccccc1Cl)Nc1ccc(S(=O)(=O)Nc2ccccn2)cc1 | -3.9 | i | 4.1 | 0.0 | 0.5
CC1=C(C(=O)Nc2ccccc2)C(c2ccc(C)o2)n2c(s/c(=C\c3ccco3)c2=O)=N1 (stereo unspecified) | 84.2* | + | -76.2 | -1.5 | 3.7
O=C(COC(=O)[C@@H]1CCCN1C(=O)c1cccs1)NCCc1ccccc1 | 89.7 | i | -1.9 | 35.8* | -3.7
CC1CCc2sc3nc(NCc4ccco4)n4ncnc4c3c2C1 (stereo unspecified) | 2.1 | i | -4.7 | -10.4 | 2.2
CCC(=O)Nc1nc2ccccc2n1CCN1CCOCC1 | 6.1 | i | -7.9 | 5.2 | 9.3
CN(C)c1ccc(/C=N/NC2=NS(=O)(=O)c3ccccc32)cc1 | -11.6 | i | -41.6 | 39.1* | -2.6
O=c1oc(/C=C/c2ccc([N+](=O)[O-])s2)nc2ccccc12 | 97.1* | + | -21.4 | 3.0 | -27.0
CCCC1OC23CCCCC2C(C#N)(C(=N)O3)C1(C#N)C#N (stereo unspecified) | ? | ? | 57.9* | 37.8 | -14.7
COc1ccc(C(=O)Nc2nc3c(s2)Cc2cc(OC)ccc2-3)cc1 | 15.3 | i | -4.3 | 1.9 | -8.1
Nc1sccc1C(=O)NCc1ccccc1 | nt | nt | nt | 38.5* | 1.7
COc1ccc(NC(=O)CSc2nnc3n2CCCCC3)cc1OC | nt | nt | 5.5 | 16.3 | -1.2
CN(C)S(=O)(=O)c1ccc(N2CCCC2)c(C(=O)Nc2nc3ccc(F)cc3s2)c1 | + | + | 4.1 | 1.3 | -2.3
CC1(C(=O)NCc2ccccc2)CCC(=O)N1C1CC1 (stereo unspecified) | nt | nt | -8.1 | 5.2 | 5.6
Oc1cc2c(c(Cl)c1O)CCNCC2c1ccccc1 (stereo unspecified) | nt | nt | 2.4 | 42.4* | -6.4
SMILES | eIF4H FP inh | PABP polyA inh | PABP1 MLLE inh | SKN-1 inh | MT1-MMP act inh
C#CCN(C(=O)Nc1ccccc1)c1ccccc1 | 3.2* | + | 8.4 | -4.7 | 2.4
CC(C)(C)C(Cn1ccnc1)NC(=O)c1ccc2nc(C3CC3)oc2c1 (stereo unspecified) | 3.1 | i | -2.8 | 6.0 | -3.8
Cc1ccc(C)c(S(=O)(=O)C(C#N)c2nc3ccccc3nc2N2CC(C)OC(C)C2)c1 (stereo unspecified) | 77.8* | + | 3.1 | 25.9 | -10.9
Nc1ccc2nn(-c3cccc4ccccc34)nc2c1 | 91.0* | i | -22.0 | 27.4 | 1.2
O=C(O)c1cccc(-n2cccc2/C=C2/NC(=O)N(Cc3ccccc3F)C2=O)c1 | 93.9* | + | 7.5 | 2.2 | -1.4
O=c1cc(-c2ccc(O)c(O)c2)oc2ccc3ccccc3c12 | nt | nt | 0.1 | 20.8 | 6.6
Cc1ccc2cc(CN(Cc3ccc4c(c3)OCO4)Cc3nnnn3Cc3ccco3)c(=O)[nH]c2c1 | 0.1 | i | 8.7 | 16.8 | -6.4
COc1cc(NS(=O)(=O)c2ccc(NC(=S)NC(=O)c3sc4cc(F)ccc4c3Cl)cc2)nc(OC)n1 | 2.5 | i | 40.5* | 1.9 | -3.3
COc1ccc(/C=C(/CC(=O)NCc2ccc(Cl)cc2)c2nc3ccccc3s2)cc1 | + | i | -9.4 | 18.6 | -1.7
CCn1c(SCC(=O)Nc2ccc(NC(=O)c3cccs3)cc2)nnc1-c1cccnc1 | -7.5 | i | -6.3 | 35.1* | -4.0
CCOc1ccc2nc(N(CCN(C)C)C(=O)c3cc4ccccc4cc3OC)sc2c1 | -0.9 | i | -3.2 | 38.0* | -3.8
O=S(=O)(c1ccc(F)c(F)c1)N1CCCCCCC1 | nt | nt | 1.5 | 10.2 | -3.0
COc1ccc2c(C)cc(SCC(=O)N3CCOCC3)nc2c1 | 123.7* | + | -85.5 | -10.7 | -128.1
COc1ccc(N(C(=O)CNC(=O)c2ccco2)C(C(=O)NC2CCCCC2)c2cccnc2)cc1 (stereo unspecified) | -3.1 | i | -8.3 | 37.5* | -2.2
Cc1c2c(=O)n(-c3nc4ccccc4s3)nc-2cc(O)n1Cc1ccccc1 | 59.7* | + | -44.4 | -16.3 | -6.7
CC(C)OC(=O)/C=C1\C[C@@H](c2ccccc2C(F)(F)F)O[C@@H](c2ccccc2C(F)(F)F)O1 | nt | nt | nt | 9.4 | 1.6
COc1ccc(CCNC(=O)COc2cccc(-n3cnnn3)c2)cc1 | nt | nt | -1.4 | -6.0 | -2.3
CNc1cncc(-c2ccc(C)cc2)n1 | nt | nt | 6.9 | -1.6 | -4.4
COc1ccc(N=C2SC(CC(=O)Nc3ccccc3)C(=O)N2CCN2CCOCC2)cc1 (stereo unspecified) | + | + | -4.0 | -2.3 | 0.6
CN(C)c1ccc(N=Cc2ccco2)cc1 | 38.0 | i | 13.6 | -5.4 | 14.9
Cc1ccc(-c2noc(COC(=O)c3ccco3)n2)cc1 | nt | nt | 1.4 | -13.4 | 2.8
N#Cc1cccc(NC(=O)CSc2sc3c(O)cc(=O)[nH]c3c2C#N)c1 | 27.2 | i | -10.2 | 3.6 | -3.9
CCCCCCCCn1c(N2CCN(c3cccc(Cl)c3)CC2)nc2c1c(=O)[nH]c(=O)n2C | 0.6 | i | 2.1 | -13.3 | -14.6
NS(=O)(=O)c1ccc(CCNC(=O)C2Cc3ccccc3CN2C(=O)c2ccco2)cc1 (stereo unspecified) | 9.3 | i | 4.6 | 12.1 | -3.3
Oc1ccc(/C=N/NC(=S)Nc2cccnc2)c(O)c1O | 87.0* | + | 26.3 | 10.4 | -4.9
CN(Cc1cccnc1)Cc1c(C(=O)N2CCc3ccccc3C2)nc2ccc(Cl)cn12 | 80.5 | + | 13.2 | 10.3 | -2.3
N#Cc1c(-c2ccccc2Cl)noc1/C=C/Nc1ccc(C(=O)O)cc1 | 51.8* | + | -10.8 | 12.8 | -21.1

Source: PubChem
